The source made the active and inactive calls. No cut-off for these calls is given here.
How the values were obtained:
Homo sapiens [1] = species on record: Homo sapiens; test: Inhibition of Wnt/beta-catenin signaling pathway in human HCT116 whole cell lysate harboring beta-catenin mutation assessed as reduction in survivin protein expression at 5 uM after 18 hrs by Western blot analysis
Outline: (§1)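 CCRC240, HCT116 or SW480 cells were grown to 50–70% confluency and exposed 18 h to 5 μM compound in DMSO. Whole-cell lysates were blotted for c-Myc, cyclin D1 and survivin. Hypotonic cytosolic fractions, syringe-dispersed and centrifuged 120 min, were blotted for β-catenin and Axin2. β-Actin served as loading control.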

Homo sapiens [2] = species on record: Homo sapiens; test: Inhibition of Wnt/beta-catenin signaling pathway in human HCT116 whole cell lysate harboring beta-catenin mutation assessed as reduction in cyclin D1 protein expression at 5 uM after 18 hrs by Western blot analysis; outline: as §1
Homo sapiens [3] = species on record: Homo sapiens; test: Inhibition of Wnt/beta-catenin signaling pathway in human CRC240 whole cell lysate assessed as reduction in survivin protein expression at 5 uM after 18 hrs by Western blot analysis; outline: as §1
[4] = target: Frizzled-1 (Homo sapiens) (UniProt Q9UP38); test: Induction of GFP-tagged Fzd1 (unknown origin) internalization expressed in human U2OS cells at 12.5 after 6 hrs by confocal microscopic method; format: functional, cell-based
Sequence of Frizzled-1 (Homo sapiens) (Q9UP38 70-647 limits assumed): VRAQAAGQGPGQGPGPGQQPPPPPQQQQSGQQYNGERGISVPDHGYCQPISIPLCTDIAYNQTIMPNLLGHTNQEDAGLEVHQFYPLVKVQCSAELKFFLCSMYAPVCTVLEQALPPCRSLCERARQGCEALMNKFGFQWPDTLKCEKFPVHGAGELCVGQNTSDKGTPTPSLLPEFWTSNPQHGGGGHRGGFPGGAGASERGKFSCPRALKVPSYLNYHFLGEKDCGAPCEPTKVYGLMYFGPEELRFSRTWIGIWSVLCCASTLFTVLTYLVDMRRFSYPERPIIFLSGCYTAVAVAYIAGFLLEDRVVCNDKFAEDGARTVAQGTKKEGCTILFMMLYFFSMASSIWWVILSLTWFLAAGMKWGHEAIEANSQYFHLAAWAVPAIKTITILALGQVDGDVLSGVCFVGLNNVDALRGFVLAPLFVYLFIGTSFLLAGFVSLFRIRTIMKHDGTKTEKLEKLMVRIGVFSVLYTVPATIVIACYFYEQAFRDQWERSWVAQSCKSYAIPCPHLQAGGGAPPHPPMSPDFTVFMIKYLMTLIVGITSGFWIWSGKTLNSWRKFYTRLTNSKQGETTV
Outline: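 U2OS cells stably expressing Fzd1-GFP were grown 24 h in confocal dishes and then treated 6 h at 37 °C with 12.5 μM compound, DMSO as control. Cells were fixed in 4% paraformaldehyde and imaged by confocal microscopy (488 nm excitation). Internalization was scored as intracellular green punctate vesicles.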

CCD-841CoN [5] = test: Stimulation of mitochondrial respiration in human CCD-841-CoN cells assessed as increase in oxygen consumption rate at 1 uM in presence of rotenone and […] antimycin A by polarographic analysis; format: functional, cell-based
Outline: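 CCD841Co cells were plated at 8000 per well and attached overnight. OCR was measured on a Seahorse XFp analyzer under basal conditions after 1 μM compound or DMSO was added. This was followed by 1 μM oligomycin, 1 μM FCCP, then 0.5 μM rotenone plus antimycin A (Mito Stress Test). Data given as mean ± SD, n = 2.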

HCT-116 = test: Antiproliferative activity against human HCT116 cells after 72 hrs by colorimetric MTS assay; format: functional, cell-based; conditions: HCT-116, 72 h
Outline: (§2)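 Cells plated at 5000 per well in their own media (Leibovitz's for SW948; McCoy's 5A for HT-29/HCT116; MEM for SW480; RPMI for CRC240/DLD-1) with 10% FBS. Exposed 72 h to compound, 0.001–10 μM or 0.04–10 μM, then colorimetric MTS read-out. […] CRC240 is a patient-derived xenograft line.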

Homo sapiens [6] = species on record: Homo sapiens; test: Inhibition of Wnt/beta-catenin signaling pathway in human HCT116 cells cytosol lysate harboring beta-catenin mutation assessed as reduction in Axin2 protein expression at 5 uM after 18 hrs by Western blot analysis; format: cell-based; outline: as §1
Homo sapiens [7] = species on record: Homo sapiens; test: Inhibition of Wnt/beta-catenin signaling pathway in human CRC240 whole cell lysate assessed as reduction in cyclin D1 protein expression at 5 uM after 18 hrs by Western blot analysis; outline: as §1
Homo sapiens [8] = species on record: Homo sapiens; test: Inhibition of Wnt/beta-catenin signaling pathway in human HCT116 whole cell lysate harboring beta-catenin mutation assessed as reduction in c-Myc protein expression at 5 uM after 18 hrs by Western blot analysis; outline: as §1
Homo sapiens [9] = species on record: Homo sapiens; test: Inhibition of Wnt/beta-catenin signaling pathway in human SW480 cells cytosol lysate harboring APC mutation assessed as reduction in Axin2 protein expression at 5 uM after 18 hrs by Western blot analysis; format: cell-based; outline: as §1
Homo sapiens [10] = species on record: Homo sapiens; test: Inhibition of Wnt/beta-catenin signaling pathway in human CRC240 cells cytosol lysate assessed as reduction in beta-catenin protein expression at 5 uM after 18 hrs by Western blot analysis; format: cell-based; outline: as §1
Homo sapiens [11] = species on record: Homo sapiens; test: Inhibition of Wnt/beta-catenin signaling pathway in human SW480 whole cell lysate harboring APC mutation assessed as reduction in cyclin D1 protein expression at 5 uM after 18 hrs by Western blot analysis; outline: as §1
[12] = Antiproliferative activity against human CRC240 cells after 72 hrs by colorimetric MTS assay; format: functional, cell-based; outline: as §2
CCD-841CoN [13] = test: Stimulation of mitochondrial respiration in human CCD-841-CoN cells assessed as increase in oxygen consumption rate at 1 uM under basal conditions by polarographic analysis
HT-29 = test: Antiproliferative activity against human HT-29 cells after 72 hrs by colorimetric MTS assay; format: functional, cell-based; conditions: HT-29, 72 h; outline: as §2
Homo sapiens [14] = species on record: Homo sapiens; test: Inhibition of Wnt/beta-catenin signaling pathway in human CRC240 cells cytosol lysate assessed as reduction in Axin2 protein expression at 5 uM after 18 hrs by Western blot analysis; format: cell-based; outline: as §1
SW480 = test: Antiproliferative activity against human SW480 cells after 72 hrs by colorimetric MTS assay; format: functional, cell-based; conditions: SW480, 72 h; outline: as §2
SW948 = test: Antiproliferative activity against human SW948 cells after 72 hrs by colorimetric MTS assay; format: functional, cell-based; conditions: SW948, 72 h; outline: as §2
[15] = Inhibition of Wnt3A-stimulated Wnt/beta-catenin pathway in HEK293 cells transfected with p8xTOPFlash, Renilla luciferase plasmid pRL-TK and pLKO.1 after 6 hrs by Dual topflash luciferase reporter assay; format: cell-based; conditions: Homo sapiens, HEK293, 6 h
Outline: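 HEK293 cells stably carrying p8xTOPFlash, pRL-TK and pLKO.1 were grown overnight to confluence in MEM/10% FBS with 1 μg/ml puromycin. Wnt-3A conditioned medium (from L Wnt-3A cells) containing compound (0.04–10 μM) or DMSO was added for 6 h. Dual-luciferase was read, with the Wnt3A+DMSO signal set as 100%.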

[16] = target: AMP-activated protein kinase, AMPK (Homo sapiens) (UniProt P54646+O43741+P54619+Q9UGJ0+Q9Y478+Q13131+Q9UGI9); test: Induction of AMPK phosphorylation in human CCD-841-CoN cells at 0.1 to 10 uM after 2 hrs by Western blot analysis; format: cell-based
Outline: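 Colonic epithelial CCD841Co cells were seeded at 0.27 million per well on poly-D-lysine-coated wells and attached overnight. Medium was then switched to glucose-free DMEM with 2 mM pyruvate and 2 mM glutamine containing compound or DMSO. Whole-cell lysates were immunoblotted for phospho-Thr172 AMPK and total AMPK, with β-actin as loading control. Methods give 30 min exposure; legend gives 2 h.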

DLD-1 = test: Antiproliferative activity against human DLD1 cells after 72 hrs by colorimetric MTS assay; format: functional, cell-based; conditions: DLD-1, 72 h; outline: as §2
Homo sapiens [17] = species on record: Homo sapiens; test: Inhibition of Wnt/beta-catenin signaling pathway in human HCT116 cells cytosol lysate harboring beta-catenin mutation assessed as reduction in beta-catenin protein expression at 5 uM after 18 hrs by Western blot analysis; format: cell-based; outline: as §1
Homo sapiens [18] = species on record: Homo sapiens; test: Inhibition of Wnt/beta-catenin signaling pathway in human SW480 cells cytosol lysate harboring APC mutation assessed as reduction in beta-catenin protein expression at 5 uM after 18 hrs by Western blot analysis; format: cell-based; outline: as §1
Homo sapiens [19] = species on record: Homo sapiens; test: Inhibition of Wnt/beta-catenin signaling pathway in human CRC240 whole cell lysate assessed as reduction in c-Myc protein expression at 5 uM after 18 hrs by Western blot analysis; outline: as §1
Homo sapiens [20] = species on record: Homo sapiens; test: Inhibition of Wnt/beta-catenin signaling pathway in human SW480 whole cell lysate harboring APC mutation assessed as reduction in survivin protein expression at 5 uM after 18 hrs by Western blot analysis; outline: as §1

| SMILES | inhibition (Homo sapiens [1]) | inhibition (Homo sapiens [2]) | inhibition (Homo sapiens [3]) | Activity [4] | Activity (CCD-841CoN [5]) | IC50 (HCT-116) [nM] | inhibition (Homo sapiens [6]) | inhibition (Homo sapiens [7]) | inhibition (Homo sapiens [8]) | inhibition (Homo sapiens [9]) | inhibition (Homo sapiens [10]) | inhibition (Homo sapiens [11]) | IC50 [12] [nM] | Activity (CCD-841CoN [13]) | IC50 (HT-29) [nM] | inhibition (Homo sapiens [14]) | IC50 (SW480) [nM] | IC50 (SW948) [nM] | IC50 [15] [nM] | Activity [16] | further results |
| --- | --- | --- | --- | --- | --- | --- | --- | --- | --- | --- | --- | --- | --- | --- | --- | --- | --- | --- | --- | --- | --- |
| O=C(Nc1ccc(C(F)(F)F)cc1)c1cc(Cl)cc2nc(C(F)(F)F)[nH]c12 | Active | Active | Active | Active | inactive | 280 | Active | Active | Active | Active | Active | Active | 320 | Active | 120 | Active | 330 | 70 | 190 | Active | IC50 (DLD-1): 360 nM; inhibition (Homo sapiens [17]): Active; inhibition (Homo sapiens [18]): Active; inhibition (Homo sapiens [19]): Active; inhibition (Homo sapiens [20]): Active |
| O=C(Nc1ccc([N+](=O)[O-])cc1Cl)c1cc(Cl)ccc1O [NICLOSAMIDE] | Active | Active | Active | Active | inactive | 410 | Active | Active | Active | Active | Active | Active | 890 | Active | 130 | Active | 980 | 110 | 450 | Active | IC50 (DLD-1): 2390 nM; inhibition (Homo sapiens [17]): Active; inhibition (Homo sapiens [18]): Active; inhibition (Homo sapiens [19]): Active; inhibition (Homo sapiens [20]): Active |

— ChEMBL document CHEMBL4270654, “Identification of DK419, a potent inhibitor of Wnt/β-catenin signaling and colorectal cancer growth” (Bioorg Med Chem, 2018)
